For experiment [1], the system named is PHDVC5HCHNSD1. In words: NMR titration. The format is binding, murine. Particulars: for average CSP value <CSP>: 15N HSQC of PHDVC5HCHNSD1 (0.2 mM), up to 12 molar excess of peptide, 295 K, pH 6.3; for interaction strength: fast exchange regime; for interaction strength / affinity: up to 12 molar excess; for affinity: no saturation. In a few lines:
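15N-labelled PHDvC5HCH domain was expressed in E. coli BL21(DE3) in 15NH4Cl minimal medium with 1 mM IPTG at 28°C overnight. Protein at 0.2–0.3 mM, quantified by UV (ε 12490 M⁻¹cm⁻¹), was in 20 mM sodium phosphate pH 6.3, 0.15 M NaCl, 2 mM DTT, 50 μM ZnCl₂. Peptide (>98% pure, 15 mM stock, dry-weight quantified) was added stepwise; 2D 15N-HSQC was acquired per point. CSP = [(ΔδHN² + ΔδN²/25)/2]^½.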

In experiment [2] the test system is PHDVC5HCHNSD1. Particulars: biotinylated peptides, 21 aminoacids long; cited from earlier work.

For H3_1–21: Synthetic histone H3 peptide, the “average CSP value <CSP>” value with PHDVC5HCHNSD1 [1] is recorded as about 0.02 ppm. For the same molecule, in the experiment on PHDVC5HCHNSD1 [1] (NMR titration), the “interaction strength” value is “extremely weak interactions” and the “affinity” value is given as “affinities in the high mM range”.

Take “H3K9me3_1–21: Synthetic histone H3 peptide, K9me3”: the “average CSP value <CSP>” value in the experiment with PHDVC5HCHNSD1 [1] is recorded as about 0.02 ppm. Also, in the experiment with PHDVC5HCHNSD1 [1] (NMR titration), the “interaction strength” value is “extremely weak interactions” and the “affinity” value is “affinities in the high mM range”. The “binding in vitro” value in the experiment with PHDVC5HCHNSD1 [2] is listed as “binds”.

For the molecule “H3K4me3_1–21: Synthetic histone H3 peptide, K4me3”, the “average CSP value <CSP>” value in the experiment with PHDVC5HCHNSD1 [1] is on record as about 0.02 ppm. Further, in the experiment on PHDVC5HCHNSD1 [1] (NMR titration), the “interaction strength” value was “extremely weak interactions” and the “affinity” value is on record as “affinities in the high mM range”. Further, in the experiment on PHDVC5HCHNSD1 [2], the “binding in vitro” value is reported as “binds”.

Take `NCCCC[C@H](N)C(=O)O` [Lysine]: in the experiment on PHDVC5HCHNSD1 [1] (NMR titration, up to 300 mM of Lysine), the “amide chemical shifts induced” value is given as “induced amide chemical shifts in the same region”.

The record behind these values is paper PMC4838375 (Nucleic Acids Research, 2016).
